Test results published in ChEMBL document CHEMBL1123585, “Differential effects of N-terminal modifications on the biological potencies of growth hormone releasing factor analogues with varying chain lengths” (1987).
Several values for one entry are separate records, joined by “and”; a condition that tells them apart may be missing. Identical values can stand only once.

Tests used:
[1] = biological target: T1, Growth hormone-releasing hormone receptor (Rattus norvegicus) (UniProt Q02644); assay: Effect on growth hormone release(GRF) was determined in nembutal-anesthetized rat, at dose of 10 ug/100 g body weight.; type: functional
T1 sequence (whole entry): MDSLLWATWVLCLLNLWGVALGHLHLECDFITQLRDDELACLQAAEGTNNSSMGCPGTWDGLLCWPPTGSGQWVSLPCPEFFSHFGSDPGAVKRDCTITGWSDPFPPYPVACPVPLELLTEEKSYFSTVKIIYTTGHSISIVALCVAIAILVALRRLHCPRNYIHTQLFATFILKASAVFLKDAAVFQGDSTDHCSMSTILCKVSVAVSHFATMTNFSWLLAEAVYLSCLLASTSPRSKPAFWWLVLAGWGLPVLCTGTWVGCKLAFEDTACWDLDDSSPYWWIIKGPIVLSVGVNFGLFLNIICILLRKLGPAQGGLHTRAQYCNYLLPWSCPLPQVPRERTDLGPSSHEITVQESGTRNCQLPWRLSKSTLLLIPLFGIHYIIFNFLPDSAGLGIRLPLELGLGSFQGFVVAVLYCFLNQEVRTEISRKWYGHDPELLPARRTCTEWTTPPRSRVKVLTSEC
How it was run: (§1)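 Male Charles River rats (175-275 g), anesthetized with sodium pentobarbital 6 mg/100 g body weight. Six to nine per group. Peptide or saline given subcutaneously in 0.5 mL, 30 min after anesthetic. Jugular vein blood taken 15 min post-injection. Plasma GH measured by radioimmunoassay and reported as ng/mL, mean ± SEM.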

[2] = biological target: T1, Growth hormone-releasing hormone receptor (Rattus norvegicus); assay: Effect on growth hormone release(GRF) was determined in nembutal-anesthetized rat, at dose of 100 ug/100 g body weight.; type: functional; how it was run: as §1
[3] = biological target: T1, Growth hormone-releasing hormone receptor (Rattus norvegicus); assay: Tested for the potency of growth hormone (GRF) on subcutaneous administration in anesthetized male Charles River rats; type: functional, organism-based
How it was run: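 Pentobarbital-anesthetized male rats (175-275 g), six to nine per group, received two subcutaneous doses of analogue or of reference GRF(1-29)NH2, in 0.5 mL, 30 min after anesthesia. Plasma GH measured by RIA 15 min later. Potency with 95% confidence limits calculated from a four-point assay design by the Pugsley method.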

Rattus norvegicus [4] = species: Rattus norvegicus; assay: In vitro rat pituitary cell growth hormone response to the compound was obtained; type: functional, Pituitary gland cell
Rattus norvegicus [5] = assay: Effect on growth hormone release(GRF) was determined in nembutal-anesthetized rat, at dose of 20 ug/100 g body weight.; type: functional, organism-based; how it was run: as §1
Rattus norvegicus [6] = assay: Effect on growth hormone release(GRF) was determined in nembutal-anesthetized rat, at dose of 50 ug/100 g body weight.; type: functional, organism-based; how it was run: as §1
[7] = biological target: T1, Growth hormone-releasing hormone receptor (Rattus norvegicus); assay: In vitro rat pituitary cell growth hormone response was obtained; type: functional, cell-based; settings: Pituitary gland cell

| Molecule | Plasma GH release [1] | Plasma GH release [2] [ng/mL] | Potency [3] [%] | Potency (Rattus norvegicus [4]) [%] | Plasma GH release (Rattus norvegicus [5]) [ng/mL] | Plasma GH release (Rattus norvegicus [6]) [ng/mL] | Potency [7] [%] |
| --- | --- | --- | --- | --- | --- | --- | --- |
| Ac-HADAIFTNSYRKVLGQLSARKLLQ-NH2 | 358 ng/mL | 719 | < 5 | – | – | – | – |
| CC[C@H](C)[C@H](NC(=O)[C@H](C)NC(=O)[C@H](CC(=O)O)NC(=O)[C@H](C)NC(=O)[C@H](Cc1ccc(O)cc1)NC(C)=O)C(=O)N[C@@H](Cc1ccccc1)C(=O)N[C@H](C(=O)N[C@@H](CC(N)=O)C(=O)N[C@@H](CO)C(=O)N[C@@H](Cc1ccc(O)cc1)C(=O)N[C@@H](CCCN=C(N)N)C(=O)N[C@@H](CCCCN)C(=O)N[C@H](C(=O)N[C@@H](CC(C)C)C(=O)NCC(=O)N[C@@H](CCC(N)=O)C(=O)N[C@@H](CC(C)C)C(=O)N[C@@H](CO)C(=O)N[C@@H](C)C(=O)N[C@@H](CCCN=C(N)N)C(=O)N[C@@H](CCCCN)C(=O)N[C@@H](CC(C)C)C(=O)N[C@@H](CC(C)C)C(=O)N[C@@H](CCC(N)=O)C(=O)N[C@@H](CC(=O)O)C(=O)N[C@H](C(=O)N[C@@H](CCSC)C(=O)N[C@@H](CO)C(=O)N[C@@H](CCCN=C(N)N)C(N)=O)[C@@H](C)CC)C(C)C)[C@@H](C)O | – | – | 1200 | 240 | – | – | – |
| Ac-YADAIFTNSYRKVLGQLSARKLLQDIL-NH2 | – | – | 54 | – | 1270 | 2730 | – |
| CC[C@H](C)[C@H](NC(=O)[C@H](C)NC(=O)[C@H](CC(=O)O)NC(=O)[C@H](C)NC(=O)[C@@H](N)Cc1ccc(O)cc1)C(=O)N[C@@H](Cc1ccccc1)C(=O)N[C@H](C(=O)N[C@@H](CC(N)=O)C(=O)N[C@@H](CO)C(=O)N[C@@H](Cc1ccc(O)cc1)C(=O)N[C@@H](CCCN=C(N)N)C(=O)N[C@@H](CCCCN)C(=O)N[C@H](C(=O)N[C@@H](CC(C)C)C(=O)NCC(=O)N[C@@H](CCC(N)=O)C(=O)N[C@@H](CC(C)C)C(=O)N[C@@H](CO)C(=O)N[C@@H](C)C(=O)N[C@@H](CCCN=C(N)N)C(=O)N[C@@H](CCCCN)C(=O)N[C@@H](CC(C)C)C(=O)N[C@@H](CC(C)C)C(=O)N[C@@H](CCC(N)=O)C(N)=O)C(C)C)[C@@H](C)O | – | – | < 1 | – | – | – | 0.008 |
| CC[C@H](C)[C@H](NC(=O)[C@H](C)NC(=O)[C@@H](CC(=O)O)NC(=O)[C@@H](C)NC(=O)[C@@H](N)Cc1ccc(O)cc1)C(=O)N[C@@H](Cc1ccccc1)C(=O)N[C@H](C(=O)N[C@H](CC(N)=O)C(=O)N[C@@H](CO)C(=O)N[C@@H](Cc1ccc(O)cc1)C(=O)N[C@@H](CCCN=C(N)N)C(=O)N[C@@H](CCCCN)C(=O)N[C@H](C(=O)N[C@@H](CC(C)C)C(=O)NCC(=O)N[C@@H](CCC(N)=O)C(=O)N[C@@H](CC(C)C)C(=O)N[C@@H](CO)C(=O)N[C@@H](C)C(=O)N[C@@H](CCCN=C(N)N)C(=O)N[C@@H](CCCCN)C(=O)N[C@@H](CC(C)C)C(N)=O)C(C)C)[C@@H](C)O | 314 ng/mL | 340 | < 5 | – | – | – | – |
| CC[C@H](C)[C@H](NC(=O)[C@H](C)NC(=O)[C@H](CC(=O)O)NC(=O)[C@@H](C)N(C)C(=O)[C@@H](N)Cc1ccc(O)cc1)C(=O)N[C@@H](Cc1ccccc1)C(=O)N[C@H](C(=O)N[C@H](CC(N)=O)C(=O)N[C@@H](CO)C(=O)N[C@@H](Cc1ccc(O)cc1)C(=O)N[C@@H](CCCN=C(N)N)C(=O)N[C@@H](CCCCN)C(=O)N[C@H](C(=O)N[C@@H](CC(C)C)C(=O)NCC(=O)N[C@@H](CCC(N)=O)C(=O)N[C@@H](CC(C)C)C(=O)N[C@@H](CO)C(=O)N[C@@H](C)C(=O)N[C@@H](CCCN=C(N)N)C(=O)N[C@@H](CCCCN)C(=O)N[C@@H](CC(C)C)C(N)=O)C(C)C)[C@@H](C)O | 512 ng/mL | 385 | < 5 | – | – | – | – |
| CC[C@H](C)[C@H](NC(=O)[C@H](C)NC(=O)[C@H](CC(=O)O)NC(=O)[C@@H](C)NC(=O)[C@@H](N)Cc1ccc(O)cc1)C(=O)N[C@@H](Cc1ccccc1)C(=O)N[C@H](C(=O)N[C@H](CC(N)=O)C(=O)N[C@@H](CO)C(=O)N[C@@H](Cc1ccc(O)cc1)C(=O)N[C@@H](CCCN=C(N)N)C(=O)N[C@@H](CCCCN)C(=O)N[C@H](C(=O)N[C@@H](CC(C)C)C(=O)NCC(=O)N[C@@H](CCC(N)=O)C(=O)N[C@@H](CC(C)C)C(=O)N[C@@H](CO)C(=O)N[C@@H](C)C(=O)N[C@@H](CCCN=C(N)N)C(=O)N[C@@H](CCCCN)C(=O)N[C@@H](CC(C)C)C(N)=O)C(C)C)[C@@H](C)O | 417 ng/mL and 305 ng/mL | – | < 5 | – | – | – | – |
| Ac-YADAIFTNSYRKVLGQLSARKLLQ-NH2 | 396 ng/mL | 664 | < 5 | – | – | – | – |
| CC[C@H](C)[C@H](NC(=O)[C@H](C)NC(=O)[C@@H](CC(=O)O)NC(=O)[C@H](C)NC(=O)[C@@H](N)Cc1ccc(O)cc1)C(=O)N[C@@H](Cc1ccccc1)C(=O)N[C@H](C(=O)N[C@H](CC(N)=O)C(=O)N[C@@H](CO)C(=O)N[C@@H](Cc1ccc(O)cc1)C(=O)N[C@@H](CCCN=C(N)N)C(=O)N[C@@H](CCCCN)C(=O)N[C@H](C(=O)N[C@@H](CC(C)C)C(=O)NCC(=O)N[C@@H](CCC(N)=O)C(=O)N[C@@H](CC(C)C)C(=O)N[C@@H](CO)C(=O)N[C@@H](C)C(=O)N[C@@H](CCCN=C(N)N)C(=O)N[C@@H](CCCCN)C(=O)N[C@@H](CC(C)C)C(N)=O)C(C)C)[C@@H](C)O | 498 ng/mL | 401 | < 5 | – | – | – | – |
| CC[C@H](C)[C@H](NC(=O)C(CC(=O)O)NC(=O)[C@H](CCC(N)=O)NC(=O)[C@H](CC(C)C)NC(=O)[C@H](CC(C)C)NC(=O)[C@H](CCCCN)NC(=O)[C@H](CCCN=C(N)N)NC(=O)[C@H](C)NC(=O)[C@H](CO)NC(=O)[C@H](CC(C)C)NC(=O)[C@H](CCC(N)=O)NC(=O)CNC(=O)[C@H](CC(C)C)NC(=O)[C@@H](NC(=O)[C@H](CCCCN)NC(=O)[C@H](CCCN=C(N)N)NC(=O)[C@H](Cc1ccc(O)cc1)NC(=O)[C@H](CO)NC(=O)[C@H](CC(N)=O)NC(=O)[C@@H](NC(=O)[C@H](Cc1ccccc1)NC(=O)[C@@H](NC(=O)[C@H](C)NC(=O)C(CC(=O)O)NC(=O)[C@@H](C)NC(=O)[C@@H](N)Cc1ccc(O)cc1)[C@@H](C)CC)[C@@H](C)O)C(C)C)C(=O)N[C@@H](CCSC)C(=O)N[C@@H](CO)C(=O)N[C@@H](CCCN=C(N)N)C(N)=O (stereo in doubt) | – | – | 670 | 150 | – | – | – |
| CC[C@H](C)[C@H](NC(=O)[C@H](C)NC(=O)[C@H](CC(=O)O)NC(=O)[C@H](C)NC(=O)[C@@H](N)Cc1ccc(O)cc1)C(=O)N[C@@H](Cc1ccccc1)C(=O)N[C@H](C(=O)N[C@H](CC(N)=O)C(=O)N[C@@H](CO)C(=O)N[C@@H](Cc1ccc(O)cc1)C(=O)N[C@@H](CCCN=C(N)N)C(=O)N[C@@H](CCCCN)C(=O)N[C@H](C(=O)N[C@@H](CC(C)C)C(=O)NCC(=O)N[C@@H](CCC(N)=O)C(=O)N[C@@H](CC(C)C)C(=O)N[C@@H](CO)C(=O)N[C@@H](C)C(=O)N[C@@H](CCCN=C(N)N)C(=O)N[C@@H](CCCCN)C(=O)N[C@@H](CC(C)C)C(=O)N[C@@H](CC(C)C)C(=O)N[C@@H](CCC(N)=O)C(=O)N[C@@H](CC(=O)O)C(=O)N[C@H](C(=O)N[C@@H](CCSC)C(=O)N[C@@H](CO)C(=O)N[C@@H](CCCN=C(N)N)C(N)=O)[C@@H](C)CC)C(C)C)[C@@H](C)O | – | – | 220 | – | – | – | – |
